Measurements reported in ChEMBL document CHEMBL1926517, “C-terminal tetrapeptides inhibit Aβ42-induced neurotoxicity primarily through specific interaction at the N-terminus of Aβ42” (J Med Chem, 2011).
pIC50: −log10 of the molar value. Calls of active or inactive are those of the source. No cut-off for these calls is given here. Residues, ends and D or L forms follow the SMILES beside them.

Tests used:
[1] = tested on: PC-12; assay: Neuroprotective activity in rat PC12 cells assessed as inhibition of amyloid-beta (1 to 42)-induced cell death after 24 hrs by MTT assay; type: functional, cell-based; settings: for pIC50: PC-12, 24 h
Procedure, shortened: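 NGF-differentiated PC-12 cells (100 ng/mL, 48 h) were given 10 μM Aβ42 plus peptide at 1:1, 1:2, 1:5 and 1:10 ratios for 24 h, and read by MTT. Viability was scaled to 1 μM staurosporine full kill (100% loss), with NaOH-matched vehicle and medium as negative controls. IC50 from dose–response, ≥3 independent experiments × 6 replicates, mean ± SEM.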

[2] = Cytotoxicity against rat PC12 cells assessed as cell viability at 1 uM after 24 hrs by MTT assay; type: cell-based, PC-12; settings: read-out: Activity
[3] = tested on: PC-12; assay: Neuroprotective activity in rat PC12 cells assessed as inhibition of amyloid-beta (1 to 42)-induced cell death after 24 hrs by LDH release assay; type: functional, cell-based; settings: PC-12, 24 h
Procedure, shortened: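 PC-12 cells were differentiated with NGF (100 ng/mL, 48 h), then exposed to Aβ42 alone or Aβ42:peptide mixtures at 1:1, 1:2, 1:5 and 1:10 ratios. Cell death was measured by LDH release (membrane integrity kit). IC50 was taken from the dose–response, ≥3 independent experiments with 6 replicates each, mean ± SEM.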

[4] = tested on: PC-12; assay: Neuroprotective activity in rat PC12 cells assessed as inhibition of staurosporine-induced cell death after 24 hrs by MTT assay; type: functional, cell-based
Procedure, shortened: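 Differentiated PC-12 cells (NGF 100 ng/mL, 48 h) exposed to 0.2 μM staurosporine, with or without varying tetrapeptide concentrations, for 24 h. Viability was read by MTT. Mean ± SEM, ≥3 independent experiments with 5 replicates per point.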

[5] = tested on: PC-12; assay: Neuroprotective activity in rat PC12 cells assessed as inhibition of alpha-synuclein-induced cell death after 24 hrs by MTT assay; type: functional, cell-based
Procedure, shortened: (§1)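 NGF-differentiated PC-12 cells (100 ng/mL, 48 h) treated 24 h with α-synuclein (15 μM) or alamethicin (4 μM), alone or with a range of tetrapeptide concentrations. MTT read-out. Mean ± SEM of ≥3 independent experiments, 5 replicates per point.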

[6] = tested on: PC-12; assay: Neuroprotective activity in rat PC12 cells assessed as inhibition of alamethicin-induced cell death after 24 hrs by MTT assay; type: functional, cell-based; procedure, shortened: as §1
[7] = Binding affinity to amyloid beta (1 to 42) Try residue at position 1 assessed as change in fluorescence intensity
Procedure, shortened: (§2)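 HFIP-pretreated Aβ42 or its Y-substituted analogue (5 μM nominal) was mixed with tetrapeptide (50 μM nominal), taken up in 60 mM NaOH (10% of volume), then diluted with 10 mM sodium phosphate pH 7.4 and spun briefly. Exact concentrations were set afterwards by AAA. Read-out: excitation 280 nm, emission 290–400 nm at 22°C, ≥10 immediate scans. Buffer-subtracted area per micromole was normalized to the analogue alone. Four independent experiments.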

[8] = Binding affinity to amyloid beta (1 to 42) Try residue at position 20 assessed as change in fluorescence intensity
Procedure, shortened: (§3)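 Aβ42 or Y-substituted analogue (5 μM final) mixed with tetrapeptide (50 μM final), HFIP-pretreated, dissolved in 60 mM NaOH (10% of volume) then diluted in 10 mM sodium phosphate pH 7.4. Spun 5,000 g 1 min, concentration confirmed post facto by AAA. Excitation 280 nm, emission 290–400 nm, 22°C, ≥10 scans of ~1 min right after preparation. Buffer subtracted, area under curve normalized to peptide alone. Four independent experiments, mean ± SEM.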

[9] = Binding affinity to amyloid beta (1 to 42) Try residue at position 30 assessed as change in fluorescence intensity; procedure, shortened: as §3
[10] = Binding affinity to amyloid beta (1 to 42) Try residue at position 1 assessed as change in fluorescence intensity using C-terminus acetylated compound; procedure, shortened: as §2
[11] = Binding affinity to amyloid beta (1 to 42) Try residue at position 1 assessed as change in fluorescence intensity using N-terminus amidated compound; procedure, shortened: as §2
[12] = Binding affinity to amyloid beta (1 to 42) Try residue at position 42 assessed as change in fluorescence intensity; procedure, shortened: as §3
[13] = Binding affinity to amyloid beta (1 to 42) Try residue at position 30 assessed as change in fluorescence intensity using N-terminus amidated compound; procedure, shortened: as §2
[14] = Binding affinity to wild type amyloid beta (1 to 42) assessed as change in fluorescence intensity; procedure, shortened: as §3
[15] = Binding affinity to amyloid beta (1 to 42) assessed as change in fluorescence intensity using C-terminus acetylated compound; procedure, shortened: as §2
[16] = tested on: PC-12; assay: Neuroprotective activity in rat PC12 cells assessed as inhibition of staurosporine-induced cell death after 24 hrs by MTT assay

CC[C@H](C)[C@H](NC(=O)[C@H](C)N)C(=O)N[C@H](C(=O)N[C@H](C(N)=O)C(C)C)C(C)C (H-AIVV-NH2)
Activity [1]: Dose-dependent effect

CN[C@@H]1C[C@H]2O[C@@](C)([C@@H]1OC)n1c3ccccc3c3c4c(c5c6ccccc6n2c5c31)C(=O)NC4 [STAUROSPORINE]
viability at 24 h, 1 µM [2]: 100%

CC[C@H](C)[C@H](NC(=O)[C@H](C)NC(=O)[C@@H](N)C(C)C)C(=O)N[C@@H](C)C(=O)O (H-VAIA-OH)
Activity [1]: Dose-dependent effect
pIC50 [1]: 4.82
pIC50 [3]: 4.85

CC[C@H](C)[C@H](NC(=O)[C@@H](NC(=O)[C@@H](N)C(C)C)C(C)C)C(=O)N[C@@H](C)C(=O)O
Activity [1]: Dose-dependent effect
pIC50 [1]: 4.68
Activity [4]: inactive
Activity [5]: inactive
Activity [6]: inactive
Flu intensity [7]: 117%
Activity [8]: inactive
Activity [9]: inactive
Flu intensity [10]: 48%
Flu intensity [11]: 62%
Activity [12]: inactive
Flu intensity [13]: 24%
Activity [14]: inactive
Flu intensity [15]: 19%
Activity [16]: inactive

CC[C@H](C)[C@H](NC(=O)[C@@H](NC(=O)[C@@H](N)C(C)C)C(C)C)C(=O)N[C@@H](C)C(N)=O (H-VVIA-NH2)
Activity [1]: Dose-dependent effect
pIC50 [1]: 4.55
pIC50 [3]: 4.52

CC[C@H](C)[C@H](NC(=O)[C@H](C)N)C(=O)N[C@H](C(=O)N[C@H](C(=O)O)C(C)C)C(C)C (H-AIVV-OH)
Activity [1]: Dose-dependent effect

CC[C@H](C)[C@H](NC(=O)[C@@H](NC(=O)[C@H](C)N)C(C)C)C(=O)N[C@@H](C)C(=O)O (H-AVIA-OH)
Activity [1]: Dose-dependent effect
pIC50 [1]: 4.28
pIC50 [3]: 4.66
